Assay results reported in ChEMBL document CHEMBL3588770, “Novel spirohydantoin derivative as a potent multireceptor-active antipsychotic and antidepressant agent” (Bioorg Med Chem, 2015).
Activity calls are given as the source filed them. The rule behind the calls is not given here.

How the values were obtained:
[1] = target: T1, 5-hydroxytryptamine receptor 1A (Rattus norvegicus, UniProt P19327); assay: Displacement of [3H]-8-OH-DPAT from 5-HT1A receptor in rat hippocampal membrane by liquid scintillation analysis; type: cell membranes, Hippocampus
T1 sequence (P19327 whole entry): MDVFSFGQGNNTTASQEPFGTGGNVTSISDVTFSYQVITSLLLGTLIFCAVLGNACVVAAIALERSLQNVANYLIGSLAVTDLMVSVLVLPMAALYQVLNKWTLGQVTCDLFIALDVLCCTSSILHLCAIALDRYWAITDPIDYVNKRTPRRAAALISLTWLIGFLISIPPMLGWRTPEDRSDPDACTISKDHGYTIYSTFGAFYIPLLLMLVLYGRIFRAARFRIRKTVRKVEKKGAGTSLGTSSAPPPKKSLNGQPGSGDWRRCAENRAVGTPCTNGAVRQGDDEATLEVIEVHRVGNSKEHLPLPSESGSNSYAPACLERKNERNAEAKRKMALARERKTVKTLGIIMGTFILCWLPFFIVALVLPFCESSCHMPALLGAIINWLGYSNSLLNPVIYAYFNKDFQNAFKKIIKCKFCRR
Procedure, shortened: (§1)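 Native rat membranes were used: hippocampus with [3H]-8-OH-DPAT (170 Ci/mmol) and 5-HT for non-specific binding; cortex with [3H]-ketanserin (88.0 Ci/mmol) and methysergide; hypothalamus with [3H]-5-CT (34.5 Ci/mmol) and 5-HT. Compounds were tested in triplicate at 7–8 concentrations (10⁻¹¹–10⁻⁴ M). Read-out was liquid scintillation counting. Ki came from nonlinear regression with Cheng-Prusoff, as the mean of at least two experiments.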

[2] = target: 5-hydroxytryptamine receptor 2A (Rattus norvegicus, UniProt P14842); assay: Displacement of [3H]ketanserin from 5-HT2A receptor in rat cortical membrane by liquid scintillation analysis; type: cell membranes; procedure, shortened: as §1
[3] = target: 5-hydroxytryptamine receptor 7 (Rattus norvegicus, UniProt P32305); assay: Displacement of [3H]-5-CT from 5-HT7 receptor in rat hypothalamic membrane by liquid scintillation analysis; type: cell membranes; procedure, shortened: as §1
[4] = target: D(2) dopamine receptor (Rattus norvegicus, UniProt P61169); assay: Displacement of [3H]spiperone from D2 receptor in rat striatum by liquid scintillation counting analysis
Procedure, shortened: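 Rat striatal membranes with [3H]-spiperone. Compounds were tested in triplicate at 7–8 concentrations (10⁻¹¹–10⁻⁴). Ki values were calculated.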

[5] = system: Mus musculus; assay: Antianxiety-like activity in Swiss albino mouse assessed as number of punished crossings at 0.06 to 0.5 mg/kg, ip by four-plate test; type: functional, organism-based
Procedure, shortened: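 Four-plate test in male Swiss albino mice, 8-10 per dose, dosed i.p. in Tween 80 vehicle. After 15-s habituation, a 0.8 mA, 0.5 s foot shock was given at each plate crossing, with a 3 s shock-free interval. Punished crossings were counted over a 1-min session.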

[6] = system: Mus musculus; assay: Antipsychotic activity in ip dosed CD-1 mouse assessed as inhibition of D-amphetamine-induced hyperlocomotor activity; type: functional, organism-based
Procedure, shortened: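 Male CD-1 mice, 8-10 per dose. d-Amphetamine was given s.c. 30 min pretest; test compound i.p. 60 min pretest in 1% Tween 80. After 30 min habituation in the activity monitor, ambulation crossings were counted for 1 h, recorded every 5 min.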

[7] = system: Mus musculus; assay: Toxicity in ip dosed spontaneous locomotor activity CD-1 mouse model assessed as dose required to cause sedation; type: organism-based; details: in vivo
Procedure, shortened: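 CD-1 mice, 8-10 per dose, with compound given i.p. in 1% Tween 80 suspension 60 min before testing. After 30 min habituation in individual cages, ambulation (channel crossings) was counted over 1 h, recorded every 5 min. Mean ± SEM, one-way ANOVA with Bonferroni test.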

[8] = system: Mus musculus; assay: Anti-depressant like activity in Swiss albino mouse assessed as shortening of immobility time at 0.01 to 0.1 mg/kg, ip by forced swim test; type: functional, organism-based
[9] = system: Mus musculus; assay: Toxicity in ip dosed CD-1 mouse assessed as minimum dose required for induction of catalepsy by bar test; type: organism-based; details: in vivo
Procedure, shortened: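 Male CD-1 mice, 10 per group, given compound i.p. (1% Tween 80 suspension). Forelimbs were placed on a horizontal rod 4 cm high at 30, 60 and 120 min. Catalepsy was scored up to 3 (≥60 s on bar). Minimum cataleptogenic dose is the lowest dose giving a mean score ≥1 at any of those times.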

Chain of 5-hydroxytryptamine receptor 2A (P14842 whole entry): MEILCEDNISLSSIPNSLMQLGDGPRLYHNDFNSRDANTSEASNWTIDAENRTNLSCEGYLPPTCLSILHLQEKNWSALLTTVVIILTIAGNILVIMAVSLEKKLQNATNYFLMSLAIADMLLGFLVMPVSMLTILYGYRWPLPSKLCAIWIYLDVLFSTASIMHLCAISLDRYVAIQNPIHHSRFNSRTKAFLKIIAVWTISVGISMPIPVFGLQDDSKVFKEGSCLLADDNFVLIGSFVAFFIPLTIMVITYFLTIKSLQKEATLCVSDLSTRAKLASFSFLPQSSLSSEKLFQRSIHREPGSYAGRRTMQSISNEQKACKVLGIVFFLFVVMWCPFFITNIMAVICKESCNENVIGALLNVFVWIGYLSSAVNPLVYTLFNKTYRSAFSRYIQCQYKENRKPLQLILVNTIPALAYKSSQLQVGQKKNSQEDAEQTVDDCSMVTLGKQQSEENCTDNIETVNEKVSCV
Chain of 5-hydroxytryptamine receptor 7 (P32305 whole entry): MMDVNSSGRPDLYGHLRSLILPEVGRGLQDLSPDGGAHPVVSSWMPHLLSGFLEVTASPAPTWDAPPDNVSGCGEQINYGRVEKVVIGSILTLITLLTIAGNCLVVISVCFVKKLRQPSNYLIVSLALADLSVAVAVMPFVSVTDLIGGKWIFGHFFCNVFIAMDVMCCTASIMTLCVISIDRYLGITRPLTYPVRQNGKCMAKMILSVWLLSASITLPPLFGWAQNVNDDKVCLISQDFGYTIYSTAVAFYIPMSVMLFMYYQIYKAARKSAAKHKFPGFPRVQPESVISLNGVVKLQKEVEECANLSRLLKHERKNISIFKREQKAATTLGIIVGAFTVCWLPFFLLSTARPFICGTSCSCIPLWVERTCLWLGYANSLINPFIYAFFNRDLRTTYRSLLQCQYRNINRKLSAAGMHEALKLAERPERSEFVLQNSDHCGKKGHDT
Chain of D(2) dopamine receptor (P61169 whole entry): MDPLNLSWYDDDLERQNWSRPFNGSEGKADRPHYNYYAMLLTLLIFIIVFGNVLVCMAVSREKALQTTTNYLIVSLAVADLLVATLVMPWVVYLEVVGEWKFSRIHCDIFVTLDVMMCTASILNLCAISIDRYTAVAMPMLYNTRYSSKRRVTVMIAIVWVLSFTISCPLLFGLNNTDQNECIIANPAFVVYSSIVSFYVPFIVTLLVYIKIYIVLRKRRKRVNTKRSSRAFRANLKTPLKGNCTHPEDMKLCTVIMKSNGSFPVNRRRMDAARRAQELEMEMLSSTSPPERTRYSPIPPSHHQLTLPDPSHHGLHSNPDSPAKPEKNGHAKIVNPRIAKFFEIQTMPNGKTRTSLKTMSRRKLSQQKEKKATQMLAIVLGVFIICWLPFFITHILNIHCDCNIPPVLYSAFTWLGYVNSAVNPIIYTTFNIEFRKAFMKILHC

| SMILES | Ki [1] | Ki [2] | Ki [3] | Ki [4] | Activity [5] | inhibition [6] | Activity [7] | inhibition [8] | Activity [9] |
| --- | --- | --- | --- | --- | --- | --- | --- | --- | --- |
| O=C1NC2(CCC(c3ccccc3)CC2)C(=O)N1CCCCN1CCN(c2ccccc2)CC1 (centres undefined) | 35 nM | 48 nM | 515 nM | – | – | – | – | – | – |
| O=C1NC2(CCc3ccccc32)C(=O)N1CCCCN1CCN(c2ccccc2)CC1 (centres undefined) | 75 nM | 111 nM | 93 nM | – | – | – | – | – | – |
| O=C1NC2(CCc3ccccc32)C(=O)N1CCCCN1CCN(c2cccc(C(F)(F)F)c2)CC1 (centres undefined) | 6 nM | 87 nM | 67 nM | 412 nM | – | – | – | – | – |
| O=C1NC2(CCC(c3ccccc3)CC2)C(=O)N1CCCCN1CCN(c2cccc(C(F)(F)F)c2)CC1 (centres undefined) | 22 nM | 122 nM | 379 nM | > 10000 nM | – | – | – | – | – |
| O=C1NC2(CCC(c3ccccc3)CC2)C(=O)N1CCCCN1CCN(c2cccc(Cl)c2)CC1 (centres undefined) | 30 nM | 38 nM | 768 nM | > 10000 nM | – | – | – | – | – |
| O=C1NC2(CCCc3ccccc32)C(=O)N1CCCCN1CCN(c2cccc(C(F)(F)F)c2)CC1 (centres undefined) | 5.3 nM | 157 nM | 117 nM | 608 nM | – | – | – | – | – |
| O=C1NC2(CCCc3ccccc32)C(=O)N1CCCCN1CCN(c2ccccc2)CC1 (centres undefined) | 13 nM | 77 nM | 116 nM | 743 nM | – | – | – | – | – |
| COc1ccccc1N1CCN(CCCCN2C(=O)NC3(CCCCC3c3ccccc3)C2=O)CC1 (centres undefined) | 42 nM | 498 nM | 63 nM | – | – | – | – | – | – |
| O=C1NC2(CCCCC2c2ccccc2)C(=O)N1CCCCN1CCN(c2ccccc2)CC1 (centres undefined) | 306 nM | 414 nM | 1500 nM | – | – | – | – | – | – |
| O=C1NC2(CCCCC2c2ccccc2)C(=O)N1CCCCN1CCN(c2cccc(Cl)c2)CC1 (centres undefined) | 113 nM | 171 nM | 43 nM | – | – | – | – | – | – |
| O=C1CCc2ccc(OCCCCN3CCN(c4cccc(Cl)c4Cl)CC3)cc2N1 [ARIPIPRAZOLE] | – | – | – | – | inactive | Dose-dependent effect | 1 mg/kg | inactive | 1 mg/kg |
| COc1ccccc1N1CCN(CCCCN2C(=O)NC3(CCC(c4ccccc4)CC3)C2=O)CC1 (centres undefined) | 3 nM | 75 nM | 130 nM | 79 nM | – | – | – | – | – |
